# Reference: ChEMBL document CHEMBL1122440, “2'-O-nitro-1-beta-D-arabinofuranosylcytosine. A new derivative of 1-beta-D-arabinofuranosylcytosine that resists enzymatic deamination and has antileukemic activity” (J Med Chem, 1983)
# How the values were obtained:
# CCRF-CEM/ara-C = assay: Cytotoxicity against CCRF-CEM/ara-C human leukemic lymphoblastoid cell lines; type: functional, cell-based
# Outline: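 Ara-C-resistant subline of CCRF-CEM human leukemic lymphoblasts, deficient in deoxycytidine kinase activity. Growth inhibition measured in culture.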
# L1210 [1] = assay: Antileukemic activity against L1210 leukemia cells in female B6D2F1/J mice at 156 mg/kg dose (post inoculation life span, days); type: functional, Mus musculus
# Outline: (§1)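 Female B6D2F1/J mice (about 20 g) inoculated ip on day 0 with ascites fluid containing 10^6 L1210 cells. Starting 24 h later, hydrochloride salt given ip daily for 7 consecutive days in water (neutralized with 1 N NaOH when necessary), 0.01 mL/g body weight. Five mice per dose. Life span reported as mean ± 1 SD. Increased life span calculated as (T/C - 1) × 100 against untreated controls.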
# RPMI 6410 = assay: Cytotoxicity against RPMI-6410 human leukemic lymphoblastoid cell lines; type: functional, cell-based
# L1210 [2] = assay: Antileukemic activity against L1210 leukemia cells in female B6D2F1/J mice at 56 mg/kg dose(Mean increased life span, calculated as (T/C-1)[…]); type: functional, Mus musculus; outline: as §1
# L1210 [3] = assay: Antileukemic activity against L1210 leukemia cells in female B6D2F1/J mice at 208 mg/kg dose (post inoculation life span, days); type: functional, Mus musculus; outline: as §1
# CCRF-CEM = assay: Cytotoxicity against CCRF-CEM human leukemic lymphoblastoid cell lines; type: functional, cell-based
# L1210 [4] = assay: Antileukemic activity against L1210 leukemia cells in female B6D2F1/J mice at 208 mg/kg dose(Mean increased life span, calculated as […]; type: functional, Mus musculus; outline: as §1
# L1210 [5] = assay: Antileukemic activity against L1210 leukemia cells in female B6D2F1/J mice at 93 mg/kg dose (post inoculation life span, days); type: functional, Mus musculus; outline: as §1
# L1210 [6] = assay: Antileukemic activity against L1210 leukemia cells in female B6D2F1/J mice at 34 mg/kg dose(Mean increased life span, calculated as (T/C-1)X100); type: functional, Mus musculus; outline: as §1
# L1210 [7] = assay: Antileukemic activity against L1210 leukemia cells in female B6D2F1/J mice at 156 mg/kg dose(Mean increased life span, calculated as (T/C-1)X100); type: functional, Mus musculus; outline: as §1
# MOLT-4 = assay: Cytotoxicity against MOLT-4 human leukemic lymphoblastoid cell lines; type: functional, cell-based
# L1210 [8] = assay: Antileukemic activity against L1210 leukemia cells in female B6D2F1/J mice at 34 mg/kg dose (post inoculation life span, days); type: functional, Mus musculus; outline: as §1
# L1210 [9] = assay: Antileukemic activity against L1210 leukemia cells in female B6D2F1/J mice at 56 mg/kg dose (post inoculation life span, days); type: functional, Mus musculus; outline: as §1
# L1210 [10] = assay: Antileukemic activity against L1210 leukemia cells in female B6D2F1/J mice at 93 mg/kg dose(Mean increased life span, calculated as (T/C-1)X100); type: functional, Mus musculus; outline: as §1
# L1210 [11] = assay: Antileukemic activity against L1210 leukemia cells in female B6D2F1/J mice at 56 mg/kg dose(Mean increased life span, calculated as (T/C-1)X100); type: functional, Mus musculus; outline: as §1
# L1210 [12] = assay: Antileukemic activity against L1210 leukemia cells in female B6D2F1/J mice at 208 mg/kg dose(Mean increased life span, calculated as (T/C-1)X100); type: functional, Mus musculus; outline: as §1
structure (smiles),measurement,setting,value
Nc1ccn([C@@H]2O[C@H](CO)[C@@H](O)[C@@H]2O[N+](=O)[O-])c(=O)n1,IC50,CCRF-CEM/ara-C,1000 µM
same,Life span,L1210 [1],13.8 days
same,IC50,RPMI 6410,6 µM
same,Mean increased life span,L1210 [2],64%
same,Life span,L1210 [3],16.6 days
same,IC50,CCRF-CEM,600 nM
same,Mean increased life span,L1210 [4],162%
same,Life span,L1210 [5],10.8 days
same,Mean increased life span,L1210 [6],17%
same,Mean increased life span,L1210 [7],118%
same,IC50,MOLT-4,400 nM
same,Life span,L1210 [8],7.4 days
same,Life span,L1210 [9],10.4 days
same,Mean increased life span,L1210 [10],71%
Nc1ccn([C@@H]2O[C@H](CO)[C@@H](O)[C@@H]2O)c(=O)n1 [CYTARABINE],IC50,CCRF-CEM/ara-C,100 µM
same,Life span,L1210 [1],16.25 days
same,IC50,RPMI 6410,0.06 µM
same,Life span,L1210 [3],16.6 days
same,IC50,CCRF-CEM,20 nM
same,Life span,L1210 [5],14 days
same,Mean increased life span,L1210 [6],102%
same,Mean increased life span,L1210 [11],105%
same,Mean increased life span,L1210 [7],157%
same,IC50,MOLT-4,10 nM
same,Life span,L1210 [8],12.8 days
same,Life span,L1210 [9],13 days
same,Mean increased life span,L1210 [10],128%
same,Mean increased life span,L1210 [12],162%
